Test results reported in ChEMBL document CHEMBL4715934, “Discovery of Imidazopyridines as Potent Inhibitors of Indoleamine 2,3-Dioxygenase 1 for Cancer Immunotherapy” (ACS Med Chem Lett, 2021).

What was measured:
[1] = target: T1, Indoleamine 2,3-dioxygenase 1 (Homo sapiens, UniProt P14902); experiment: Inhibition of IDO1 in IFN-gamma/LPS induced human whole blood assessed as tryptophan/kynurenine level measured after 18 hrs by RapidFire mass spectrometry; type: tissue-based
[2] = Metabolic stability in human liver microsomes assessed as parent compound remaining at 0.5 uM after 10 mins; type: ADME, Microsome; settings: read-out: Stabilty
Summary of the method: (§1)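 Parent compound at 0.5 μM incubated 10 min with 1 mg/mL human, mouse or rat liver microsomes; fraction of parent remaining reported; average of N = 2 unless noted.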

[3] = target: T1, Indoleamine 2,3-dioxygenase 1; experiment: Inhibition of IDO1 in recombinant IFN-gamma induced human HeLa cells incubated for 18 hrs by fluorescence microplate reader assay
Summary of the method: (§2)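 HeLa (human) or M109 (murine) cells induced with IFNγ to express IDO1, then cellular IDO1 activity measured; values are the average of N = 2 unless noted.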

[4] = target: Indoleamine 2,3-dioxygenase 1 (Mus musculus, UniProt P28776); experiment: Inhibition of IDO1 in recombinant IFN-gamma induced mouse M109 cells incubated for 18 hrs by fluorescence microplate reader assay; type: cell-based; summary of the method: as §2
Chain of Indoleamine 2,3-dioxygenase 1 (Mus musculus, UniProt P28776) (P28776 whole entry): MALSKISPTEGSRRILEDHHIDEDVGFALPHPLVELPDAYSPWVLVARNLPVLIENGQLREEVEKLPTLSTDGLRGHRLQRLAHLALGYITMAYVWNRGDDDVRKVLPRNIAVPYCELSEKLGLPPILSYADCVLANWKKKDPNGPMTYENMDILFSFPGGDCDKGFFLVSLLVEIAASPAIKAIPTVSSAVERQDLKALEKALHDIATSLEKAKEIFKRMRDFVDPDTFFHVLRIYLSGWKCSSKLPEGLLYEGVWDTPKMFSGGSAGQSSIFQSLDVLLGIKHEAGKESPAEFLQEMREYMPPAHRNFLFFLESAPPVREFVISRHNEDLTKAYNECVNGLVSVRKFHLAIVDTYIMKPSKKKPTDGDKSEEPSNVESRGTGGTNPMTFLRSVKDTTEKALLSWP

[5] = Metabolic stability in mouse liver microsomes assessed as parent compound remaining at 0.5 uM after 10 mins; type: ADME, Microsome; settings: read-out: Stabilty; summary of the method: as §1
[6] = Metabolic stability in rat liver microsomes assessed as parent compound remaining at 0.5 uM after 10 mins; type: ADME, Microsome; settings: read-out: Stabilty; summary of the method: as §1
[7] = Induction of proliferation of human T eff cells by T cell/DC mixed lymphocyte reaction (MLR) assay
in vivo = settings: mouse, tumor, po, 60 mg/kg
[8] = In vivo inhibition of IDO1 in mouse xenografted with human SKOV3 cells assessed as reduction in tumor kynurenine AUEC at 60 mg/kg, po qd for 5 days measured upto 24 hrs after dosing relative to vehicle treated control; type: functional; settings: SK-OV-3, po, 120 h, time 5 day
Summary of the method: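 nu/nu nude mice carrying SKOV3 tumors grown 2 weeks; dosed QD for 5 days starting day 14. On day 18, tumor sampled at 2, 6 and 24 h for drug level and kynurenine. […] Kyn reduction measured at steady state after the 5th dose, taken as area under the Kyn concentration–time curve 0–24 h versus vehicle control.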

T1 sequence (P14902 whole entry): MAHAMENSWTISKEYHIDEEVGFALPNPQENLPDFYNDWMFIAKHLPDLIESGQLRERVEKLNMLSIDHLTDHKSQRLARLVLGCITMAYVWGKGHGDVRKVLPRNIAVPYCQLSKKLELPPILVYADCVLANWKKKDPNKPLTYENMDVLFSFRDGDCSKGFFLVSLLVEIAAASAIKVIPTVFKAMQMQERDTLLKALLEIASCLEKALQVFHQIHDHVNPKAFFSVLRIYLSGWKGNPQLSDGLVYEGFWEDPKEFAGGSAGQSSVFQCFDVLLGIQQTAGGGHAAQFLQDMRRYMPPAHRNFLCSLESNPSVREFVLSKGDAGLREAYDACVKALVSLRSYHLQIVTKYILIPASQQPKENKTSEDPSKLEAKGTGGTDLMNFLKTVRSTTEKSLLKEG

Row | IC50 [1] [nM] | remaining at 10 min, 0.5 µM [2] [%] | IC50 [3] [nM] | IC50 [4] [nM] | remaining at 10 min, 0.5 µM [5] [%] | remaining at 10 min, 0.5 µM [6] [%] | AUC at 120 h (in vivo) [µM·h] | SMILES | EC50 [7] [nM] | inhibition in vivo at 60 mg/kg [8] [%]
1 | 6 | 78 | 2 | 5 | 7 | 35 |  | CCC(c1nc2ncc(Cl)cc2[nH]1)[C@H]1CC[C@@H](c2ccnc3ccc(F)cc32)CC1 (some centres not stated) |  | 
2 |  | 88 | 20 | 286 | 69 | 82 |  | C[C@@H](c1nnc(-c2ccc(Cl)cc2)[nH]1)[C@H]1CC[C@@H](c2ccnc3ccc(F)cc32)CC1 |  | 
3 | 50 | 83 | 3 | 6 | 39 | 100 |  | CCC(Nc1nnc(-c2ccc(OC)cc2)o1)[C@H]1CC[C@@H](c2ccnc3ccc(C(F)(F)F)cc32)CC1 (some centres not stated) |  | 
4 | 96 | 60 | 13 | 57 | 41 | 53 |  | CCOCC(Nc1nnc(-c2ccc(OC)cc2)o1)[C@H]1CC[C@@H](c2ccnc3ccc(C(F)(F)F)cc32)CC1 (some centres not stated) |  | 
5 |  | 18 | 165 | 451 | 2 | 0.4 |  | COc1ccc(Nc2nnc([C@H](C)[C@H]3CC[C@@H](c4ccnc5ccc(F)cc54)CC3)o2)cc1 |  | 
6 | 14 | 54 | 3 | 36 | 8 | 52 |  | CCC(Nc1nnc(-c2ccc(OC)cc2)o1)[C@H]1CC[C@@H](c2ccnc3c(F)cc(F)cc32)CC1 (some centres not stated) |  | 
7 | 32 |  | 3 |  |  | 8 |  | C[C@@H](c1nc2ccc(Cl)cc2[nH]1)[C@H]1CC[C@@H](c2ccnc3ccc(F)cc32)CC1 |  | 
8 |  | 68 | 239 | 348 | 41 | 23 |  | C[C@@H](c1nnc(-c2ccc(Cl)cc2)o1)[C@H]1CC[C@@H](c2ccnc3ccc(F)cc32)CC1 |  | 
9 | 9 | 82 | 2 | 3 | 49 | 27 |  | CCC(c1nc2ccc(Cl)cc2[nH]1)[C@H]1CC[C@@H](c2ccnc3ccc(F)cc32)CC1 (some centres not stated) |  | 
10 |  |  |  |  |  | 86 | 34.9 | C[C@@H](C(=O)Nc1ccc(Cl)cc1)[C@H]1CC[C@@H](c2ccnc3ccc(F)cc32)CC1 | 2 | 61
